Reference: ChEMBL document CHEMBL5385940 (J Nat Prod, 2024)
Activity calls are given as the source filed them. No cut-off for these calls is given here.

Legend:
[1] = Cytotoxicity against mouse 3T3-L1 cells assessed as cell viability at 5 uM incubated for 48 hrs by CCK-8 assay relative to control; format: toxicity, cell-based; details: read-out: Activity
Outline: (§1)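 3T3-L1 preadipocytes seeded at 1 × 10^3 cells/well and left 12 h, then exposed to alkaloids for 48 h. Viability by CCK-8, absorbance at 450 nm, relative to control. Lovastatin 5 μM included. Mean ± SD, n = 3.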

[2] = Cytotoxicity against mouse 3T3-L1 cells assessed as cell viability at 25 uM incubated for 48 hrs by CCK-8 assay relative to control; format: toxicity, cell-based; details: read-out: Activity; outline: as §1
[3] = Cytotoxicity against mouse 3T3-L1 cells assessed as cell viability at 50 uM incubated for 48 hrs by CCK-8 assay relative to control; format: toxicity, cell-based; details: read-out: Activity; outline: as §1
[4] = Cytotoxicity against mouse 3T3-L1 cells assessed as cell viability at 10 uM incubated for 48 hrs by CCK-8 assay relative to control; format: toxicity, cell-based; details: read-out: Activity; outline: as §1
[5] = Cytotoxicity against mouse 3T3-L1 cells assessed as cell viability at 100 uM incubated for 48 hrs by CCK-8 assay relative to control; format: toxicity, cell-based; details: read-out: Activity; outline: as §1
[6] = Cytotoxicity against mouse 3T3-L1 cells transfected with Lenti-PPARgamma-Luc reporter assessed as cell viability at 1 uM incubated for 48 hrs by CCK-8 assay relative to control; format: toxicity, cell-based; details: read-out: Activity
Outline: (§2)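 3T3-L1-Lenti-PPARγ-Luc reporter cells (lentivirus-transduced) exposed to alkaloids at a range of concentrations. Viability by CCK-8, absorbance at 450 nm, relative to control, used to set maximum noncytotoxic concentrations. Triplicate.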

[7] = Cytotoxicity against mouse 3T3-L1 cells transfected with Lenti-PPARgamma-Luc reporter assessed as cell viability at 25 uM incubated for 48 hrs by CCK-8 assay relative to control; format: toxicity, cell-based; details: read-out: Activity; outline: as §2
[8] = Cytotoxicity against mouse 3T3-L1 cells transfected with Lenti-PPARgamma-Luc reporter assessed as cell viability at 0.1 uM incubated for 48 hrs by CCK-8 assay relative to control; format: toxicity, cell-based; details: read-out: Activity; outline: as §2
3T3-L1 [9] = assay: Anti-adipogenic activity in mouse 3T3-L1 cells transfected with Lenti-PPARgamma-Luc reporter assessed as inhibition of PPARgamma expression by luminescence based microplate reader analysis; format: functional, cell-based
[10] = Cytotoxicity against mouse 3T3-L1 cells transfected with Lenti-PPARgamma-Luc reporter assessed as cell viability at 10 uM incubated for 48 hrs by CCK-8 assay relative to control; format: toxicity, cell-based; details: read-out: Activity; outline: as §2
[11] = Cytotoxicity against mouse 3T3-L1 cells assessed as cell viability at 20 uM incubated for 48 hrs by CCK-8 assay relative to control; format: toxicity, cell-based; details: read-out: Activity; outline: as §1
[12] = Cytotoxicity against mouse 3T3-L1 cells assessed as cell viability at 15 uM incubated for 48 hrs by CCK-8 assay relative to control; format: toxicity, cell-based; details: read-out: Activity; outline: as §1
3T3-L1 [13] = assay: Inhibition of adipogenesis in mouse 3T3-L1 cells assessed as downregulation of PPARgamma relative protein level […] by Western blot analysis; format: functional, cell-based
Outline: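 Differentiated 3T3-L1 adipocytes treated with alkaloids at several doses. Lysed in RIPA with PMSF on ice for 30 min. Proteins transferred to PVDF and blocked with 5% skim milk for 2 h at 25 °C. Primary antibody 2 h, HRP secondary 1 h. PPARγ protein level expressed relative to control. n = 3.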

[14] = Cytotoxicity against mouse 3T3-L1 cells transfected with Lenti-PPARgamma-Luc reporter assessed as cell viability at 30 uM incubated for 48 hrs by CCK-8 assay relative to control; format: toxicity, cell-based; details: read-out: Activity; outline: as §2
3T3-L1 [15] = assay: Anti-adipogenic activity in mouse 3T3-L1 preadipocytes assessed as inhibition of lipid accumulation incubated for 6 days by Nile Red staining based fluorescence microscopic analysis; format: functional, cell-based; details: time 6.0 day
[16] = Cytotoxicity against mouse 3T3-L1 cells transfected with Lenti-PPARgamma-Luc reporter assessed as cell viability at 5 uM incubated for 48 hrs by CCK-8 assay relative to control; format: toxicity, cell-based; details: read-out: Activity; outline: as §2
[17] = Cytotoxicity against mouse 3T3-L1 cells transfected with Lenti-PPARgamma-Luc reporter assessed as cell viability at 20 uM incubated for 48 hrs by CCK-8 assay relative to control; format: toxicity, cell-based; details: read-out: Activity; outline: as §2
[18] = Cytotoxicity against mouse 3T3-L1 cells transfected with Lenti-PPARgamma-Luc reporter assessed as cell viability at 15 uM incubated for 48 hrs by CCK-8 assay relative to control; format: toxicity, cell-based; details: read-out: Activity; outline: as §2

SMILES	viability at 48 h, 5 µM [1]	viability at 48 h, 25 µM [2]	viability at 48 h, 50 µM [3]	viability at 48 h, 10 µM [4]	viability at 48 h, 100 µM [5]	viability at 48 h, 1 µM [6]	viability at 48 h, 25 µM [7]	viability at 48 h, 0.1 µM [8]	Activity (3T3-L1 [9])	viability at 48 h, 10 µM [10]	viability at 48 h, 20 µM [11]	viability at 48 h, 15 µM [12]	inhibition (3T3-L1 [13])	viability at 48 h, 30 µM [14]	Activity (3T3-L1 [15])	viability at 48 h, 5 µM [16]	viability at 48 h, 20 µM [17]	viability at 48 h, 15 µM [18]
COc1cc2c(cc1O)C(Cc1ccc(O)c(-c3c(O)c(OC)cc4c3C(Cc3ccc(O)cc3)N(C)CC4)c1)N(C)CC2 (stereo unspecified)	> 80%	> 80%	> 80%	> 80%	> 80%													
COc1cc2c(cc1OC)[C@@H](Cc1ccc(O)c(Oc3cc4c(cc3OC)CCN(C)[C@@H]4Cc3ccc(O)cc3)c1)N(C)CC2	> 80%	< 80%		> 80%		> 80%	< 80%	> 80%	Dose-Dependent Effect	> 80%	> 80%	> 80%	Active	< 80%	Dose-Dependent Effect	> 80%	< 80%	> 80%
